Rad51 HR inh: Rad51 (human) homologous recombination inhibition; Q06609; hRad51 DNA strand exchange, fluorescence dequenching; inhibition, % at 10 µM; 0.085% of 200,000 active; AID 1385;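 active = inhibition above 40% at the single screening dose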;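 note: 0% = DMSO control wells and 100% = blanks with heterologous ssDNA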
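material = hRad51 filaments on single-stranded DNA | timing = filaments 15 min 37 °C, then compound 30 min | signal = FRET fluorescence dequenching, excitation 485 nm, emission 520 nm | benchmarks = control wells and blank wells on each plate | evaluation = percent inhibition relative to plate controls and blanks | compound = 10 µM final, single point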
L major viab: reduces viability of Leishmania major promastigotes; resazurin fluorescence viability; inhibition, % at 10 µM; 9% of 200,000 active;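 note: promastigotes grown with compound for 44 hours at 28 °C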
CHOP inh: CHOP inhibition in unfolded protein response. 3.8% of 220,000 active. CHO-K1 CHOP-promoter luciferase, tunicamycin-induced, 15-18 h. inhibition, % at 10 µM;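 active = compounds that reduced the stress-induced luciferase reporter signal by more than about 70% of percent inhibition, limit read from the data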;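 note: 0% = tunicamycin plus vehicle and 100% = wells without tunicamycin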
Wee1 stabilizer: human Wee1 degradation inhibition, primary screen; HeLa Luc-Wee1K328M stability, luciferase luminescence; 100% = proteasome inhibitor MG132 effect; P30291; AID 1321; 1.2% of 220,000 active; reporter increase, % at 5 µM;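 active = activation above the mean of all tested compounds plus 3 SD, set per screening run, cut at about 8.8% in these data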;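 note: cells exposed to compound for 20 h before luminescence read; 0% = DMSO alone and 100% = MG132 at 30 µM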
PKD1 inh: blocks activity of human protein kinase D1 | AID 797 | 0.056% of 200,000 active | PKD1 kinase fluorescence polarization assay | inhibition, % (test concentration not listed)
Arbovirus inh: antivirals against arbovirus infection; inhibition, % at 10 µM; 0.37% of 200,000 active; arbovirus infection cell-based antiviral screen; in the data active = inhibition above about 30%
* marks the source's active call; other numbers are inactive results; x = no result given. Only some compounds are listed: those with a hit (about 12% of all), similar ones and a draw of the others. Cut-off read from the data, not from the text of the source, unless noted: active = inhibition above about 50%; inactive = the rest.

SMILES	Rad51 HR inh	L major viab	CHOP inh	Wee1 stabilizer	PKD1 inh	Arbovirus inh
COc1cccc(/C=N/Nc2nccnc2Cl)c1O	-33.1	100.3*	74.4*	-3.6	-3.0	-24.0
Cc1cccc(NC(=O)CN2CCC(NC(=O)C3CCCCC3)CC2)c1C	2.2	-5.2	-5.6	-1.1	-0.2	-7.7
CCCOc1ccc(/C=c2\sc3nc(-c4ccco4)nn3c2=O)cc1OCC	x	8.7	40.5	0.2	3.7	3.0
CC1=[N+](C)N(c2ccccc2)C(=O)C1N=Cc1c(Cl)cccc1Cl (stereo unspecified)	-4.5	1.6	-25.8	-3.6	7.1	7.2
Cn1c(-c2c(N)n(CCc3ccccc3)c3nc4ccccc4nc23)nc2ccccc21	-6.5	99.5*	-43.6	1.3	2.1	-16.1
Cc1nn(-c2ccccc2)c(C)c1/C=N/NC(=O)CSc1nnc(SCc2cccc3ccccc23)s1	23.6	96.7*	38.4	-1.7	-5.6	-17.5
Cn1c(CC(=O)Nc2ccccc2C(F)(F)F)c(Sc2ccccc2)c2ccccc21	0.8	0.2	76.1*	-2.0	-2.6	-5.0
O=C(NCC(=O)N1CC(O)CC1C(=O)N1CC(O)CC1C(=O)OCc1ccccc1)OCc1ccccc1 (stereo unspecified)	5.4	-5.0	10.6	1.7	-2.0	13.9
Cc1nn(Cc2ccccc2Cl)c2sc(C(=O)Nc3nccs3)cc12	14.3	41.9	84.0*	-1.0	-20.5	-8.8
CC1CCCC(C)N1c1nnc(NC(=O)c2cc(-c3ccc(Br)cc3)on2)s1 (stereo unspecified)	x	42.3	61.9	-0.3	0.6	12.3
Cc1ccc(Cn2c(C(C)Nc3nc(-c4ccc(F)cc4)cs3)nc3cc(C(F)(F)F)ccc32)cc1 (stereo unspecified)	6.7	x	x	x	x	x
CC1CN(CCCCOc2ccc3ccccc3c2)CC(C)O1 (stereo unspecified)	3.5	90.2*	17.5	0.6	-0.9	-2.5
Cn1cc(CC(=O)N2CCN(c3ccc(Cl)cc3)CC2)c2ccccc21	-5.4	64.7*	39.8	3.7	-11.9	8.8
CCOC(=O)Cn1ncn(-c2ccc(OC(F)(F)F)cc2)c1=O	x	-3.9	-13.7	-0.4	8.3	-0.6
COc1ccc(-c2cc(C(=O)Nc3ccc(S(=O)(=O)Nc4onc(C)c4C)cc3)c3ccccc3n2)cc1	-4.7	x	17.4	0.2	x	x
CC(C)(c1ccccc1)c1ccc(OCCCN2CCNCC2)cc1	-9.7	100.5*	2.4	-0.1	1.9	-40.9
OCCN(Cc1ccccc1)Cc1ccc(C(F)(F)F)cc1	-0.1	5.9	91.4*	-1.4	-8.1	9.3
COc1ccccc1-c1noc(CCC(=O)Nc2cc(C(F)(F)F)ccc2Cl)n1	2.2	11.6	39.6	-2.4	-21.1	8.2
Cc1nn(Cc2ccc(F)cc2)c2sc(C(=O)Nc3ccccc3N3CCOCC3)cc12	x	34.5	-10.9	1.3	5.0	7.1
CCOC(=O)c1ccc(NC(=O)N2CCN(CCc3ccccc3)CC2)cc1	-3.1	63.8*	23.0	-1.9	-9.7	-21.5
CCOC(=O)C(C(=O)OCC)C1OC(=O)c2cc3c(cc21)C(=O)OC3C(C(=O)OCC)C(=O)OCC (stereo unspecified)	7.5	1.1	-69.6	1.0	0.2	2.4
CC(C)=C1C2CCC1C(C(=O)NCc1ccccc1)C2C(=O)O (stereo unspecified)	-3.8	-3.5	82.2*	0.5	-1.9	1.4
CC(C)Nc1nnc(Sc2ccc(Cl)cc2[N+](=O)[O-])s1	-0.1	1.4	27.5	0.9	-9.0	-3.9
Cc1ccc(CNC(=O)[C@H](C)[C@H]2C[C@]2(C)[C@H](NC(=O)OCc2ccccc2)c2ccccc2)o1	-1.7	7.3	32.6	-1.5	1.3	-3.4
[O-]c1c[n+](-c2ccc(-[n+]3cc([O-])on3)cc2)no1	-13.8	4.0	-10.1	-1.2	0.1	-1.6
COc1ccccc1CNC(=O)C1CCC(CNc2c(N3CCC(C)CC3)c(=O)c2=O)CC1 (stereo unspecified)	16.6	x	0.8	6.3	x	x
CNCCCOc1ccc(C(C)(C)c2ccccc2)cc1	x	99.9*	-31.1	-0.3	-0.2	-17.0
Cc1cc(OCCN2CC(C)OC(C)C2)ccc1[N+](=O)[O-] (stereo unspecified)	0.1	75.5*	-13.4	6.6	14.8	-2.7
Cn1c(=O)c2[nH]c(N3CCN(c4ccccn4)CC3)nc2n(C)c1=O	-1.7	-5.5	25.0	-0.4	3.7	3.4

Source: PubChem
